Experimental data of several laboratories.
Each line is one published result; the experiments were not run side by side. pIC50: −log10 of the molar value.
Cell line: Vero
Effect on: cell growth or viability

Cc1ncc(CN2CCc3ccccc3C2)c2cc(C(=O)c3ccc4c(c3)OCCO4)oc12  pIC50 (MTT; 72 h): 3.74
Clc1ccc(-c2nnc(Nc3ccc(C4=NNC(c5ccccc5)C4)cc3)c3ccccc23)cc1 (stereo not drawn)  pIC50: 5.32
CNC(=O)c1ccc(NC(=O)Cn2c(=O)c3cc(I)ccc3n(Cc3ccccc3)c2=O)cc1  pIC50: 4.33
Clc1ccc(-c2nnc(Nc3ccc(C4=NNC(c5ccc(Cl)cc5)C4)cc3)c3ccccc23)cc1 (stereo not drawn)  pIC50: 5.37
COc1ccc(NC(=O)C2=C(C)NC(C)=C(C(=O)Nc3cc(OC)c(Cl)cc3OC)C2c2ccco2)c(OC)c1 (stereo not drawn)  pIC50 (MTT): 4.17
S=c1nc(-c2ccc(Nc3nnc(-c4ccc(Cl)cc4)c4ccccc34)cc2)cc(-c2ccccc2)[nH]1  pIC50: 5.39
O=C(CN1C(=O)SC(=Cc2ccc(Cl)cc2Cl)C1=O)Nc1ccc(C(=O)NNC(=O)c2ccccc2)cc1  pIC50 (MTS): 5.40
O=C(Cn1c(=O)c2cc(I)ccc2n(Cc2ccccc2)c1=O)Nc1ccc(-c2nnc(S)o2)cc1  pIC50: 4.36
COc1ccc(NC(=O)C2=C(C)NC(C)=C(C(=O)Nc3ccc(OC)cc3OC)C2c2ccco2)c(OC)c1  pIC50 (MTT): 4.29
NNC(=O)c1ccc(NC(=O)Cn2c(=O)c3cc(I)ccc3n(Cc3ccccc3)c2=O)cc1  pIC50: 4.28
COc1cc(NC(=O)C2=C(C)NC(C)=C(C(=O)Nc3cc(OC)c(Cl)cc3OC)C2c2ccco2)c(OC)cc1Cl  pIC50 (MTT): 4.16
Cc1cc(C)n(-c2ccc(NC(=O)Cn3c(=O)c4cc(I)ccc4n(Cc4ccccc4)c3=O)cc2)n1  pIC50: 4.34
CS(=O)(=O)CCNCc1ccc(-c2ccc3ncnc(Nc4ccc(OCc5cccc(F)c5)c(Cl)c4)c3c2)o1  pIC50 (MTT): 4.76
COc1ccc(C2CC(c3ccc(Nc4nnc(-c5ccc(Cl)cc5)c5ccccc45)cc3)=NN2)cc1 (stereo not drawn)  pIC50: 5.49
COc1cc(NC(=O)C2=C(C)NC(C)=C(C(=O)Nc3cc(OC)c(Cl)cc3OC)C2c2ccccc2)c(OC)cc1Cl  pIC50 (MTT): 4.37
CN(C)C/C=C/C(=O)Nc1cc2c(Nc3ccc(F)c(Cl)c3)ncnc2cc1O[C@H]1CCOC1  pIC50 (MTT; 72 h): 3.96
COc1ccc(NC(=O)C2=C(C)NC(C)=C(C(=O)Nc3cc(OC)c(Cl)cc3OC)C2c2ccc(Cl)cc2)c(OC)c1 (stereo not drawn)  pIC50 (MTT): 4.27
C#Cc1cccc(Nc2ncnc3cc(OCCOC)c(OCCOC)cc23)c1  pIC50 (MTT; 72 h): 4.17
